Data on 5 compounds can be found in publication PMC11341722 (Nature Communications, 2024).

The target of test [1] is T1, B^0AT1 (SLC6A19) (Homo sapiens, UniProt Q695T7).
T1 sequence (Q695T7 1-634): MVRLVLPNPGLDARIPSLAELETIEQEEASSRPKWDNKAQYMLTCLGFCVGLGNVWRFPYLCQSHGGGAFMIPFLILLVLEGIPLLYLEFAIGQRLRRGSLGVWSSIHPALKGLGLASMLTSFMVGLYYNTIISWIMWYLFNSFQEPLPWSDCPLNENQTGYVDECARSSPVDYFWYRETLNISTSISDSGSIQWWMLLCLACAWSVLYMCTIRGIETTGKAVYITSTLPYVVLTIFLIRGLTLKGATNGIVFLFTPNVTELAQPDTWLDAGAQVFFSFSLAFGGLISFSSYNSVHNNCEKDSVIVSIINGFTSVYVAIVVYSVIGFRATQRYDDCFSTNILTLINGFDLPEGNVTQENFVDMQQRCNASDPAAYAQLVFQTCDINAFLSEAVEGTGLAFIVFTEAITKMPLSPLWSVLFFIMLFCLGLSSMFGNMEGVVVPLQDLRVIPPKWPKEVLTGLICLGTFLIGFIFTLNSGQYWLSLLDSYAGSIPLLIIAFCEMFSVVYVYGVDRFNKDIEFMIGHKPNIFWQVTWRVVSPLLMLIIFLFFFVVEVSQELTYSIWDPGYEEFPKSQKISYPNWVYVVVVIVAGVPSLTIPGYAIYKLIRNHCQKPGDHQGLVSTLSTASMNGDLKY
T1 sequence (Q9HBJ8 15-222 partner): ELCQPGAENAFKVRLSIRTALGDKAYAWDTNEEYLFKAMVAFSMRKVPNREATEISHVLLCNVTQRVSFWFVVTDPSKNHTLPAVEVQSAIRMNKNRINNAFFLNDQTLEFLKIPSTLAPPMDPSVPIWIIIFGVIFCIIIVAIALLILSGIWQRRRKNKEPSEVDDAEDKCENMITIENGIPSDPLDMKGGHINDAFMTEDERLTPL
Description: Optimized radioactive L-[14C]leucine uptake. In kind it is cell-based.

The target of test [2] is T1, B^0AT1 (SLC6A19). Description: FLIPR membrane potential transport assay in CHO-BC cells. It counts as cell-based. As to conditions: read-out: inhibition at 30 µM. Put shortly:
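CHO cells (Flp-In) stably expressing B0AT1 with collectrin, passages <10, seeded at 60,000 cells/well overnight. Washed three times in HBSS + 5 mM glucose, pH 7.5. Preincubated 30 min at room temperature with test compound plus membrane-potential dye. Read fluorescence (ex 530/em 565 nm) every 10 s before and after adding L-leucine to 1.5 mM final, at room temperature.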

The test system of the next test is B^0AT1. Conditions: substrate; cited from earlier work.
For test [3], the target named is T1, B^0AT1 (SLC6A19). Conditions: read-out: IC50 range of initially identified inhibitors; cited from earlier work.

Like-named read-outs stand apart in the source and are kept apart here.

Broadly, the IC50 is the point on the concentration scale where inhibition reaches its midpoint. In the case of `CCNC(=O)/C=C/c1cccc(Br)c1` [Cinromide, cinromide], the 50% inhibitory concentration (IC50) at B^0AT1 (SLC6A19) [1] is 800 ± 100 nM. As a reminder, the inhibition is the percentage by which the read-out fell short of the control. As for `Cc1cc(Cl)cc(C)c1OCC(=O)NC(C)C` [JX8, 2-(4-chloro-2,6-dimethylphenoxy)-N-isopropylacetamide], the inhibition at 30 µM at B^0AT1 (SLC6A19) [2] was 8%.

`N[C@@H](Cc1c[nH]c2ccccc12)C(=O)O` [L-tryptophan]: in the test on B^0AT1, the “Vmax relative to that of L-methionine” value is recorded as 10%.

For the compound `CS(=O)(=O)Nc1ccc([N+](=O)[O-])cc1Oc1ccccc1` [Nimesulide, nimesulide], the concentration for half-maximal inhibition (IC50) at B^0AT1 (SLC6A19) [3] was 10 to 100 µM. For `CN1[C@@H]2CC[C@H]1C[C@@H](OC(c1ccccc1)c1ccccc1)C2` [benztropine], the IC50 at B^0AT1 (SLC6A19) [3] was 10 to 100 µM.
